In the RNAGym collection of RNA variant scans (doi:10.1126/science.aae0568) one finds yeast fitness data, which are given here for 38 variants.

B1: tRNA (parent)
chain: GUUCCGUUGGCGUAAUGGUAACGCGUCUCCCUCCUAAGGAGAAGACUGCGGGUUCGAGUCCCGUACGGAACG

This sample holds only a part of the variants without activity. Where only a bound is given, the exact number is not on record here.

Variants of B1 are the subject of the series. Briefly: yeast fitness relative to wild type (ratio to wild type); higher = fitter; tRNA-Arg(CCU), competitive growth, 37 C, YPD. Summed up:
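Genotype frequency changes were the basis for Darwinian fitness relative to wild type. The frequencies came from 100-nucleotide paired-end sequencing of gene amplicons from the start population and each end population of pooled yeast strains with tRNA-Arg(CCU) gene variants at the native locus. Competition ran in YPD at 37°C for 24 hours in six replicates, genotypes needed ≥ 100 starting reads, and estimates < 0.5 were set to 0.5.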
Take GUUCCGUUGGCGUAAUGGUAACGCGUCUACCUCCUAAGGAGAAGAGUGCGGGUUCGAGUCCCGUACGGAACG [C29A C46G]: the yeast fitness stood at 0.634. Turning to GUUCCGUUCGCGUAAUGGUAACGCGUCUCACUCCUAAAGAGGAGACUGCGGGUUCGAGUCCCGUACGGAACG [G9C C30A G38A A42G], the yeast fitness was 0.515.

Consider GAUCCGUUGGCGUAAUGGUCACGCGUUUCCCUCCUAAGGAGAAGACUGCGGGUUCGACUCCCGUACGGCACG [U2A A20C C27U G58C A69C], for which the yeast fitness was ≤ 0.5. Take GUUCCGUUGGCGUAUUGGUAACGCGUCUCCCUCCUAAGGAGAAGCCUGUGGGUUCGAGUCCCGUACGGAACG [A15U A45C C49U]: the yeast fitness came to 0.618.

With GUUCCGUUGGCGUAAUGGUAACGCGCCUGCCUCCUAAGGAGAAGACUGUGGGUUCGAGUCCCGUACGGUACG [U26C C29G C49U A69U], the yeast fitness was 0.588. Next, GUACCGUUGGCGUAAUGGUAACGCGUGUCCCUCCUAAGGAGAAGACUGCGGGUUCGAGUCCUGUUCGGAACG [U3A C27G C62U A65U]: ≤ 0.5; GUUCCGUUGGCGUAAUGGUAACGCGUCUCCCUCAUUAGGAGAAGACUGCGGAUUCGAGUACCGUACGGAACG [C34A A36U G52A C60A]: ≤ 0.5. As to GUUCCGUUGGCGUAAUGGUAACGCGUCUCCCUCGUAAGGAGAAGACUGCGGGUUCGGGUCUCGUACGGAACG [C34G A57G C61U], the yeast fitness was ≤ 0.5. For the variant GUUCCGUUGGCGUAAUGGUAACGCGUCUCCCUCGUAAGGAGAAGUCUGCGGGUUCGAGUCCCGUACGGAACG [C34G A45U], the yeast fitness came out at 0.567.

For the variant GUUCCGUAGGCGUAAUGGUAACGCGUCUCCCCCCUAAGGAGAAGACUGCGGGUUCGAGUCCCGUACGGAACG [U8A U32C], the yeast fitness was found to be 0.648. The same measure for GUUCCGUUGGCGUAAUGGUAACGUGUCUCCCUCCUAAGGAGUUGACUGCGGGUUCGAGUCCCGUACGGAACG [C24U A42U A43U]: 1.02. The same measure for GUUCCGUUGGCCUAAUGGUAACGCGUCUCCCUCCUAAGGAGAAGACUGCGGGUUCGAGUCCCGUACGCAACG [G12C G68C]: 0.823; for GUUCCGUUGGCGUAAUGGUCACGCAUCUCCCUCCUAAGGAGAACACUGCGGGUUCGAGUCCCGUACGAAACG [A20C G25A G44C G68A]: 0.523; for GUUCCGUUGGCGUAAUGGUACCGCGUCUCCCUCCUAAGGAGAAGACUGCGGGUUUGAGUCCCGUACGGAACG [A21C C55U]: 0.712. As for GUUCCGUUCCCGUAAUGCUAACGCGUCUCCCUUCUAAGGAGAACAUUGCGGGUUCGAGUCCUGUACGGAACG [G9C G10C G18C C33U G44C C46U C62U], the yeast fitness was 0.599.

With GUUCCGUUGGCGUAAUGGUAACGCGUCUGCCGCCUAAAGAGAAGACUCCGGGUUCGAGUCCCGUACUGCACG [C29G U32G G38A G48C G67U A69C], the yeast fitness was ≤ 0.5. For the variant GUUCUGUUGGCGUAAUGGUAACGCGUCUCCCUCCUGAGGAGAAGACUGUGGGUUCGAGUCCCGUACGGCACG [C5U A36G C49U A69C], the yeast fitness was ≤ 0.5. Turning to GUUUCGUUGGCGUAAUGCUAACGCGUUUCCCUGCUAAGGAGACGACUGCGGGUUCGAGUCCCGUACGGAUCG [C4U G18C C27U C33G A43C A70U], the yeast fitness turned out to be 0.659.

Turning to GUUCCGUUGGCGUACUGGUAACGCGUCUCCCUCCUAAGGAGAAGACUGCCGGAUCGAGUCCCGUAAGGAACG [A15C G50C U53A C66A], the yeast fitness was ≤ 0.5. For GUUCCGUUGGCGUAAUAGUAACGCGUCUCCCUCCGAAGGAGAAGACUCCGGGUUCGAGUCCCGUACCGAACG [G17A U35G G48C G67C], the yeast fitness was 0.558.

For the variant GUUCCGUUGGCGUAAUGGUAACGAGUCUCCCUCCUAAGGAGAAGACUGCGGGUUCGGGUCCCGUACGGAACG [C24A A57G], the yeast fitness was 0.601. Take GUUCCGUUGGCGUAAUGGUAACGCGCCUCCCACUUAACGAGAAGACUGCGGGUUCGAGUCCCGUACGGAACG [U26C U32A C34U G38C]: the yeast fitness came to 0.525. Consider GUUCCGUUGGUGUAAUGGUAACGCGUCUCCCUCCUAAGGAGAAGGGAGCGGGUUCGAGUCCGGUCCGGAACG [C11U A45G C46G U47A C62G A65C], for which the yeast fitness was 0.533. As for GUUCCGUUGGCGUAAUGGUAAUGCGUCUCCCUCCUAAGGAGAAGACUGCGGGUUCGACUCACGUACGGAACG [C22U G58C C61A], the yeast fitness was ≤ 0.5.

For the variant GUUCCGUUGGCGUAAAGAUAACGCGUCUCCCUCCUAAGGAGAAGACUGCGGGUUCGAGUCCCGUACGGAACG [U16A G18A], the yeast fitness came out at 0.846. On to GUUCCGUUGGCGUAAUGGUAACGCGUCUCCCUUCUAAGGAGAAGACUGCGGGUUCGACUCCCGUACGGAACG [C33U G58C], for which the yeast fitness is 0.635. For the variant GUUGCGUUGGCGUAAUGGUAGCGCGUCUCCCUCCUAAGGAGAAGACUGCGGGUUCGAGUCCCGUACCGAACG [C4G A21G G67C], the yeast fitness was found to be 0.631.

Consider GUUCCGUUGGCGUAAUGGUAACGCGUCUCCCUCCUAGGGAGAAGACUGCGGGUUCGAGUCCCCUACGGAACG [A37G G63C], for which the yeast fitness is 0.66.

Take GCUCGGUUGGCGUAAUGGUAACGCGUUUCCCUCCUAAGGAGAAGGCUGCGGGCUCGAGUCCCGUACGGAACG [U2C C5G C27U A45G U53C]: the yeast fitness was ≤ 0.5.

As to GUUCCGUUGGCGUAAUGGUCACGCGUCUCCCUCCUAAGAAGAAGACUGCGGGUUCGAGUCCCGUACGGAACG [A20C G39A], the yeast fitness was 0.84. On to GUUCCGUUGGCGUAAUGGUAACGCGUCUGCUUCCUAAGGAGACCACUGCGGGUUCGAGUCCCGUUCGGAACG [C29G C31U A43C G44C A65U], for which the yeast fitness came to 0.517.

In the case of GUUCCGUUGGCGGAAUGGUAACGCGUCUCCCUCCUACGGAGAAGACUGCGGGUUCGAGUCCCGUACGGAGCG [U13G A37C A70G], the yeast fitness worked out at 0.539.

Regarding GUUCCGUUGGCGUAAUGGUAACGCGUCUCCCUCCUAAGGAGAAGACAGCGGGUUCAAGUCCCGUACGGAACG [U47A G56A], the yeast fitness was 0.964. The same measure for GUUCCGUUAGCGUAAUGGUAAUGCGUCUCCCUCCUAGGGAGAAGACUGCGGGUUCGAGUCCCGUACGGAACG [G9A C22U A37G]: ≤ 0.5; for GUUCCGUUGGCGUAAUGGUAAAGCGUCUCCCUCCUAAGGAGAAGACUGAGGGUUCGAGUCCCGUACGGAACG [C22A C49A]: 0.669. As for GUUCCGUUGGCGUAAUGGUAACGCGUCUCCCUCCUAAGGAGAAGACUGCGGGUUCAAGUCCGGGACGGAACG [G56A C62G U64G], the yeast fitness was ≤ 0.5. With GUUACGUUGGCGUAAUGGUAACGCGUCUCCCUCCUCAGGAGGAGACUGCGGGUUCGAGUCCCGUACGGAACG [C4A A36C A42G], the yeast fitness was ≤ 0.5. Turning to GUUCCGUUGGUGUAAUGGUAACGCGUCUUCCUCCUAAGGAGAAGACUGCGGGUUCGAGUCCCGUAUGGAACG [C11U C29U C66U], the yeast fitness is 0.603.
